According to ChEMBL document CHEMBL4732226, “Discovery of a potent G-protein-coupled receptor 119 agonist for the treatment of type 2 diabetes” (Bioorg Med Chem, 2021):

Columns and labels:
[1] = Toxicity in female Wistar rat assessed as urea level at 200 mg/kg, po after 28 days (reference value: 48.09 +/- 5.3 mg/dl); type: organism-based; conditions: in vivo, 672 h, time 28 day
[2] = Toxicity in female Wistar rat assessed as ratio of liver to body weight at 200 mg/kg, po after 28 days (reference value: 3.219 +/- 0.221); type: organism-based; conditions: in vivo, 672 h, time 28 day
[3] = Toxicity in female Wistar rat assessed as ratio of spleen to body weight at 200 mg/kg, po after 28 days (reference value: 0.244 +/- 0.032); type: organism-based; conditions: in vivo, 672 h, time 28 day
[4] = Half life in Sprague-Dawley rat at 25 mg/kg, po up to 24 hrs; type: ADME, organism-based; conditions: in vivo
How it was run: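 Male SD rats fasted overnight, water ad libitum, fed 4 h after dosing. Single oral gavage of 25 mg/kg as a homogeneous suspension in 0.5% Tween 80 in 0.5% Na-CMC. Blood drawn into Na-heparin tubes at 0.25, 0.5, 1, 2, 4, 6, 8 and 24 h; plasma stored at -70°C. Parameters by non-compartmental analysis, with C0 taken as zero and BLQ samples set to zero.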

[5] = Toxicity in male Wistar rat assessed as globulin level at 200 mg/kg, po after 28 days (reference value: 2.62 +/- 0.12 g/dl); type: organism-based; conditions: in vivo, 672 h, time 28 day

Cc1c(Oc2cccc(/C=C3\SC(=O)NC3=O)c2)ncnc1OC1CCN(C(=O)OC(C)(C)C)CC1
Activity [1]: 46.42 mg/dL | Ratio [2]: 3.285 | Ratio [3]: 0.242 | half-life [4]: 185 min | Activity [5]: 2.64 g/dL
